# Source: ChEMBL document CHEMBL4428023, “1,4-Dihydropyridines Active on the SIRT1/AMPK Pathway Ameliorate Skin Repair and Mitochondrial Function and Exhibit Inhibition of Proliferation in Cancer Cells” (J Med Chem, 2016)
# Activity calls are given as the source filed them. The calls are words filed in the database; no cut-off is given here.
# Experiments:
# [1] = target: 3',5'-cyclic-AMP phosphodiesterase 4D (Homo sapiens) (UniProt Q08499); assay: Inhibition of recombinant human PDE4D assessed as phosphate release using cAMP as substrate at 50 uM after 60 mins by malachite green assay
# Method in brief: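 Recombinant human PDE4D (20 mU) in 10 mM Tris-HCl pH 7.4 with cAMP substrate. Compounds at 50 µM in DMSO; rolipram 10 µM as positive control. Incubated 60 min at 37 °C, then phosphate release measured by malachite green absorbance at 620 nm. Mean of three determinations.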
# HaCaT [2] = assay: Activation of AMPK/SIRT1 in human HaCaT cells assessed as nitric oxide production at 10 uM incubated for 1 hr in presence of compound C by DAF-2D staining-based fluorescence assay; assay type: cell-based
# Method in brief: (§1)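 HaCaT cells in DMEM with 10% FBS. DHP (10 µM) given for 1 h alone or together with 10 µM AMPK inhibitor compound C or 10 µM SIRT1 inhibitor EX-527. Intracellular NO read by flow cytometry after loading with 5 µM DAF-2D in medium (ex 485/em 538 nm). Expressed as % DAF-positive cells versus DMSO.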
# HaCaT [3] = assay: Activation of AMPK/SIRT1 in human HaCaT cells assessed as nitric oxide production at 10 uM incubated for 1 hr in presence of EX-527 by DAF-2D staining-based fluorescence assay; assay type: cell-based; method in brief: as §1
# [4] = target: T1, NAD-dependent protein deacetylase sirtuin-1 (Homo sapiens) (UniProt Q96EB6); assay: Activation of SIRT1 in […] at 1 uM by fluorimetric assay; assay type: cell-free; conditions: HaCaT, TDE = time-dependent effect
# T1 sequence (whole entry): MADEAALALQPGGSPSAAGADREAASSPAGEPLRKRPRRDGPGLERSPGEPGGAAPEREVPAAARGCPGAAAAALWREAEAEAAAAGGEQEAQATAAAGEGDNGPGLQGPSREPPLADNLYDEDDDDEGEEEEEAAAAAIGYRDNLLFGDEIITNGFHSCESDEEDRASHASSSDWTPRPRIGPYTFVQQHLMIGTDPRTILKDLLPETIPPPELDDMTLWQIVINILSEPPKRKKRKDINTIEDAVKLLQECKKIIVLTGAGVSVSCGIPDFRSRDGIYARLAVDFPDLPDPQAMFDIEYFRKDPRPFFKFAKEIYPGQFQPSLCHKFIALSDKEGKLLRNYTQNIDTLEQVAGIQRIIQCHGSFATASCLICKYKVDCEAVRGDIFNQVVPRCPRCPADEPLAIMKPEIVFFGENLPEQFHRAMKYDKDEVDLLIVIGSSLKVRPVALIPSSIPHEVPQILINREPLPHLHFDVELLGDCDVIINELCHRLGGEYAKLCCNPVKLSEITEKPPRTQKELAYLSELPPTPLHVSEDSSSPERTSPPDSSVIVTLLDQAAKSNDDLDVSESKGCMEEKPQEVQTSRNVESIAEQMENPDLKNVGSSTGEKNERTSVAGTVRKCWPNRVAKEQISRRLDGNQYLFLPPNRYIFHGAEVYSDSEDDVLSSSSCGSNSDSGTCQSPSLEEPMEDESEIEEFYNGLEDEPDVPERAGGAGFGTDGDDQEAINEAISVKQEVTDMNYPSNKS
# [5] = target: T1, NAD-dependent protein deacetylase sirtuin-1 (Homo sapiens); assay: Activation of SIRT1 in human HaCaT cells assessed as H4K16 deacetylation at 1 uM after 1 hr by Western blotting method; assay type: cell-based
# Method in brief: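 HaCaT cells treated 1 h at 1 µM, DMSO as solvent control. Cells lysed in Laemmli buffer and immunoblotted for acetyl-H4K16 (1:1000), with total histone H4 as loading control. Bands quantified by densitometry. At least three independent experiments.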
# Mus musculus = assay: Wound healing activity in CD1 mouse assessed as increased wound closure at 1 uM administered topically on wound everyday for 14 days by biopsy punch assay; assay type: functional, organism-based
# Method in brief: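 Male CD1 mice, 8 weeks old, anaesthetized i.p. with medetomidine 1 mg/kg plus ketamine 75 mg/kg, then biopsy-punch wounded. Compound (1 µM) in 20 µL saline applied directly to the wound daily for 14 days; solvent-treated group as control. Epithelial gap and % wound closure followed over time.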
# C2C12 = assay: Activation of AMPK/SIRT1 in mouse C2C12 cells assessed as increase in mitochondrial density at 30 uM after 16 hrs by Mitotracker Green staining-based confocal microscopy in presence of compound C; assay type: cell-based
# Method in brief: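 C2C12 myoblasts plated overnight, then in serum-free HBSS pH 7.4 and treated 16 h at 30 µM, alone or with 5 µM inhibitor (EX-527 or compound C). Mitotracker Green at 200 nM final was added for the last 30 min. Cells were fixed in 4% paraformaldehyde, permeabilized with Triton X-100 and imaged by confocal microscopy with fixed settings. Alternatively, mitochondrial fluorescence was quantified in plates.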
# Cavia porcellus [6] = species on record: Cavia porcellus; assay: Antagonist activity at calcium channel in guinea pig smooth muscle assessed as inhibition of calcium-induced contraction in K+-depolarized aortic strips at 50 uM
# Method in brief: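 Guinea-pig isolated aortic strips depolarized with 80 mM K+; read-out is percent inhibition of calcium-induced contraction.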
# M14 = assay: Antiproliferative activity against human M14 cells assessed as cell viability after 72 hrs by MTT assay; assay type: functional, cell-based; conditions: M14, 72 h
# Method in brief: (§2)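 Cells grown in RPMI with 10% fetal calf serum and penicillin, seeded in sextuplicate at 3 × 10^3 cells/well. After 24 h, cells were exposed 72 h to 5–200 µM. Viability was measured by MTT and expressed as treated/untreated × 100. IC50 was calculated from three independent experiments, reported as mean ± SD.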
# [7] = Antiproliferative activity against human SAN cells assessed as cell viability after 72 hrs by MTT assay; assay type: functional, cell-based; method in brief: as §2
# A549 = assay: Antiproliferative activity against human A549 cells assessed as cell viability after 72 hrs by MTT assay; assay type: functional, cell-based; conditions: A549, 72 h; method in brief: as §2
# NCI-H1299 = assay: Antiproliferative activity against human NCI-H1299 cells assessed as cell viability after 72 hrs by MTT assay; assay type: functional, cell-based; conditions: NCI-H1299, 72 h; method in brief: as §2
# HT-29 = assay: Antiproliferative activity against human HT-29 cells assessed as cell viability after 72 hrs by MTT assay; assay type: functional, cell-based; conditions: HT-29, 72 h; method in brief: as §2
# LoVo = assay: Antiproliferative activity against human LoVo cells assessed as cell viability after 72 hrs by MTT assay; assay type: functional, cell-based; method in brief: as §2
# Caov-3 cell line = assay: Antiproliferative activity against human Caov3 cells assessed as cell viability after 72 hrs by MTT assay; assay type: functional, cell-based; conditions: Caov-3, 72 h; method in brief: as §2
# HEY = assay: Antiproliferative activity against human HEY cells assessed as cell viability after 72 hrs by MTT assay; assay type: functional, cell-based; method in brief: as §2
# Cavia porcellus [8] = species on record: Cavia porcellus; assay: Potency index, ratio of potency for test compound to potency for nifedipine for inhibition of calcium channel in guinea pig ileum longitudinal smooth muscle assessed as inhibition of calcium-induced contraction; assay type: tissue-based
# [9] = target: T1, NAD-dependent protein deacetylase sirtuin-1 (Homo sapiens); assay: Activation of full-length GST-tagged recombinant human SIRT1 assessed as enzyme activity obtained with subtraction of intrinsic fluorescence using p53-based untagged peptide as substrate at 50 uM after 30 mins by SIRTainty assay
# 3',5'-cyclic-AMP phosphodiesterase 4D (Homo sapiens), sequence (Q08499 whole entry): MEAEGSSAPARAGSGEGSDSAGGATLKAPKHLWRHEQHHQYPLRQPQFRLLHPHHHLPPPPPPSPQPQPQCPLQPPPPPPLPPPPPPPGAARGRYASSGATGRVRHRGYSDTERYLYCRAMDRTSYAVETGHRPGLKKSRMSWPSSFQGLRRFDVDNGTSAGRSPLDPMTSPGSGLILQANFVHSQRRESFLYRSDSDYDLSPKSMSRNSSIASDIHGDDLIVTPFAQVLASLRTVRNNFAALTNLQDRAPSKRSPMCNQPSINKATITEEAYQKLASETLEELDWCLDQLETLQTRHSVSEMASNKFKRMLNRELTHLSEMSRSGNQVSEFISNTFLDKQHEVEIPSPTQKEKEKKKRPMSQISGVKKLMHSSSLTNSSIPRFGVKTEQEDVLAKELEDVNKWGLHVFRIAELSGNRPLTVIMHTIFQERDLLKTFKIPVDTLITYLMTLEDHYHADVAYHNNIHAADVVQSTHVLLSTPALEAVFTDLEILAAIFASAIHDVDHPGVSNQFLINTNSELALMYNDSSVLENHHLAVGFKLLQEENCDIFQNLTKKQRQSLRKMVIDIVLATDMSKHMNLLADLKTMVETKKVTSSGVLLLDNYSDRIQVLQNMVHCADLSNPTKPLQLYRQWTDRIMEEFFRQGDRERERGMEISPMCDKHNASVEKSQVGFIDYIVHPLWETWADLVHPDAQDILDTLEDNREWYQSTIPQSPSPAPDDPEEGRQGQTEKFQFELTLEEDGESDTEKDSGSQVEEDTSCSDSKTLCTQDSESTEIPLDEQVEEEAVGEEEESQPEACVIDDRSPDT
smiles,measurement,setting,value
CCOC(=O)C1=CN(C(=O)c2ccccc2)C=C(C(=O)OCC)C1c1ccccc1,inhibition,[1],inactive
same,Activity,HaCaT [2],inactive
same,Activity,HaCaT [3],inactive
same,Activity,[4],Tde
same,Activity,[5],Active
same,Activity,Mus musculus,Active
same,Activity,C2C12,inactive
same,inhibition,Cavia porcellus [6],12%
same,IC50,M14,153 µM
same,IC50,[7],161 µM
same,IC50,A549,169 µM
same,IC50,NCI-H1299,125 µM
same,IC50,HT-29,80 µM
same,IC50,LoVo,22 µM
same,IC50,Caov-3 cell line,> 200 µM
same,IC50,HEY,143 µM
same,Ratio,Cavia porcellus [8],720
same,Activity,[9],153%
